This passage reports Activity, IC50 and degraded results from ChEMBL document CHEMBL4257471, “Orthoester functionalized N-guanidino derivatives of 1,5-dideoxy-1,5-imino-d-xylitol as pH-responsive inhibitors of β-glucocerebrosidase” (Medchemcomm, 2017).

Data set [1] relates to T1, Lysosomal acid glucosylceramidase (Homo sapiens), P04062 [N409S].
T1 sequence (whole entry): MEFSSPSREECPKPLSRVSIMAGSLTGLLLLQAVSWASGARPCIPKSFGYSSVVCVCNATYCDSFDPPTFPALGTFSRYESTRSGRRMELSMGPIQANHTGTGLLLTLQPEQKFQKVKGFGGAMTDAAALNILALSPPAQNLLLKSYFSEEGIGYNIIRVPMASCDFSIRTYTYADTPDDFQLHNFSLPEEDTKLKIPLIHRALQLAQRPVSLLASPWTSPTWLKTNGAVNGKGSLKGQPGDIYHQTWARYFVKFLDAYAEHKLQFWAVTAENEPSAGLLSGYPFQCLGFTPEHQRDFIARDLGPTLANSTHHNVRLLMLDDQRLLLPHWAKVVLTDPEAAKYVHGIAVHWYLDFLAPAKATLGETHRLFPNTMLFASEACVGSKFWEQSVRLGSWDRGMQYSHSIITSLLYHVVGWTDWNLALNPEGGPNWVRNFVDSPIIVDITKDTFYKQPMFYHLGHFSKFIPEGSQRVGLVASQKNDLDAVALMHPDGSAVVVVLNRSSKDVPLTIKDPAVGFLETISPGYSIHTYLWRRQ
The data set can be described thus: Chaperone activity at GBA N370S mutant in Gaucher disease patient-derived fibroblasts assessed as restoration of enzyme activity at 1 to 10000 nM after 4 days by 4-methylumbelliferyl-beta-D-glucopyranoside substrate based fluorescence assay.

Data set [2] in a line: Inhibition of Penicillium decumbens naringinase pre-incubated for 5 mins followed by p-nitrophenyl-beta-D-glucopyranoside substrate addition and measured after 30 mins by spectrophotometric assay. The gist of the method:
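Enzyme at 0.06 U mL⁻¹; substrate p-nitrophenyl-β-D-glucopyranoside at 0.7 mM final in 100 mM sodium acetate buffer, pH 5.0. IC50 values in μM, averaged from triple independent duplicate runs.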

A short description of data set [3]: Inhibition of almond beta-glucosidase pre-incubated for 5 mins followed by p-nitrophenyl-beta-D-glucopyranoside substrate addition and measured after 30 mins by spectrophotometric assay. Also noted: species or system Prunus dulcis. The gist of the method:
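Enzyme at 0.05 U mL⁻¹ with p-nitrophenyl-β-D-glucopyranoside, 0.7 mM final, in 100 mM sodium acetate, pH 5.0. IC50 values in μM are means of triple independent duplicate analyses.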

The target of data set [4] is Alpha-galactosidase (Coffea arabica, UniProt Q42656). The data set can be described thus: Inhibition of green coffee beans alpha-galactosidase pre-incubated for 5 mins followed by p-nitrophenyl-alpha-D-galactopyranoside substrate addition and measured after 30 mins by spectrophotometric assay. The gist of the method:
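Enzyme at 0.05 U mL⁻¹ with p-nitrophenyl-α-D-galactopyranoside, 0.7 mM final, in sodium phosphate buffer (100 mM, pH 6.8). IC50 values in μM are averages of triple independent duplicate runs.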

Data set [5] addresses T2, Beta-galactosidase (Bos taurus, UniProt Q58D55).
T2 sequence (Q58D55 whole entry): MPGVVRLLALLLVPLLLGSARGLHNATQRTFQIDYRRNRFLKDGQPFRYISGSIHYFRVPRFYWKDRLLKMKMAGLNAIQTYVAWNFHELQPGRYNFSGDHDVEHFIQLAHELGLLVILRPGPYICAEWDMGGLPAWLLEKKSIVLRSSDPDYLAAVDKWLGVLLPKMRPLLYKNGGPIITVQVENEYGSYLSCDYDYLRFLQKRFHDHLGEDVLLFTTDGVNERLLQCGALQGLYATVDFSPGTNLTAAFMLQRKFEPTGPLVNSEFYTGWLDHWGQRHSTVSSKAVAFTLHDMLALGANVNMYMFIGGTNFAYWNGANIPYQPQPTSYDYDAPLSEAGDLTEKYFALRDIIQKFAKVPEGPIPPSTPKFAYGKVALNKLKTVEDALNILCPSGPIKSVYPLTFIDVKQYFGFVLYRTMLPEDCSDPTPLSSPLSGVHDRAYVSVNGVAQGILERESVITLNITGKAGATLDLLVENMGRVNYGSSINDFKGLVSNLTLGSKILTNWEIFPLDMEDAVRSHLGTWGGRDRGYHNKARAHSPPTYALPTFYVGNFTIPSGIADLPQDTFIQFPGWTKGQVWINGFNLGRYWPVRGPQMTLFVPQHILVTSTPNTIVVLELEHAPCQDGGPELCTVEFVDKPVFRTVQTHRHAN
The experiment in a line: Inhibition of bovine liver beta-galactosidase pre-incubated for 5 mins followed by p-nitrophenyl-beta-D-galactopyranoside substrate addition and measured after 30 mins by spectrophotometric assay. The gist of the method:
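Enzyme at 0.05 U mL⁻¹; p-nitrophenyl-β-D-galactopyranoside substrate, 0.7 mM final, in 100 mM sodium phosphate buffer, pH 7.2. IC50 values in μM from triple independent duplicate analysis.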

The target of data set [6] is T3, Galactocerebrosidase (Homo sapiens, UniProt P54803).
T3 sequence (P54803 whole entry): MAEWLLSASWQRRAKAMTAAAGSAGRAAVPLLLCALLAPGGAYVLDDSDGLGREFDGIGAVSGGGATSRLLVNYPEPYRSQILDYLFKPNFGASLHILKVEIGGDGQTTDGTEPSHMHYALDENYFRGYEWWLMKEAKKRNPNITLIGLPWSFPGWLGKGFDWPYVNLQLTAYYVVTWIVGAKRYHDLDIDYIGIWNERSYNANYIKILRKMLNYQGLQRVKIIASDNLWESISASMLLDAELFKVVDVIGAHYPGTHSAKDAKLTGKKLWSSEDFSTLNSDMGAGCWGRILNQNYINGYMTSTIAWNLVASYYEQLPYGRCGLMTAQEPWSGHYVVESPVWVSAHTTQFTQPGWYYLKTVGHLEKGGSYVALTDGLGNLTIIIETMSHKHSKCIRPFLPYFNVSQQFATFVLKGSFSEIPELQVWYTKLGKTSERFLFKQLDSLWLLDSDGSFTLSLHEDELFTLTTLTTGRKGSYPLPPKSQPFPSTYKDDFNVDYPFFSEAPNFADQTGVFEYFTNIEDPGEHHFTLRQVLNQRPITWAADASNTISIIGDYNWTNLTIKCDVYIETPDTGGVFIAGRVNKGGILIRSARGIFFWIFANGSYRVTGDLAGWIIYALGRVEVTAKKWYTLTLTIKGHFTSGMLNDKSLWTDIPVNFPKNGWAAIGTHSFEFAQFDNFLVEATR
The experiment in a line: Inhibition of recombinant human GALC at pH 5.2 pre-incubated for 10 mins followed by 4-methylumbelliferyl-beta-D-galactopyranoside substrate addition and measured after 20 mins by fluorescence assay. The gist of the method: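 Human recombinant enzyme assayed with 4-methylumbelliferyl-β-D-galactopyranoside substrate. IC50 values in μM, averaged from triple independent duplicate analysis.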

Data set [7] in a line: Inhibition of yeast alpha-glucosidase pre-incubated for 5 mins followed by p-nitrophenyl-alpha-D-glucopyranoside substrate addition and measured after 30 mins by spectrophotometric assay. Also noted: species or system Saccharomyces cerevisiae. The gist of the method:
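Enzyme at 0.05 U mL⁻¹; p-nitrophenyl-α-D-glucopyranoside substrate at 0.7 mM final in 100 mM sodium phosphate, pH 7.2. IC50 values in μM averaged from triple independent duplicate analysis.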

The target in data set [8] is T4, Lysosomal acid glucosylceramidase (Homo sapiens, UniProt P04062).
T4 sequence (P04062 whole entry): T1 sequence (whole entry) with S409N
The experiment in a line: Inhibition of recombinant human GBA pre-incubated for 30 mins followed by 4-methylumbelliferyl-beta-D-glucopyranoside substrate addition and measured after 10 mins using compound incubated at pH 5.2 for 24 hrs prior to test by fluorescence assay.

Data set [9] addresses T4, Lysosomal acid glucosylceramidase. The experiment in a line: Inhibition of recombinant human GBA pre-incubated for 30 mins followed by 4-methylumbelliferyl-beta-D-glucopyranoside substrate addition and measured after 10 mins using compound incubated at pH 7 buffer for 24 hrs prior to test by fluorescence assay.
The nature of data set [10]: Drug degradation in aqueous solution at room temperature after 6 days. The class given is physicochemical. Conditions: read-out: Drug degradation.
Data set [11] concerns T5, Lysosomal acid glucosylceramidase (Homo sapiens), P04062 [L483P].
T5 sequence (whole entry): T1 sequence (whole entry) with S409N, L483P
The data set can be described thus: Chaperone activity at GBA L444P mutant in Gaucher disease patient-derived fibroblasts assessed as restoration of enzyme activity at 1 to 10000 nM after 4 days by 4-methylumbelliferyl-beta-D-glucopyranoside substrate based fluorescence assay.

Residue numbers refer to the chain shown, from its start. Activity calls are given as the source filed them. No cut-off for these calls is given here.

Sequence of Alpha-galactosidase (Q42656 whole entry): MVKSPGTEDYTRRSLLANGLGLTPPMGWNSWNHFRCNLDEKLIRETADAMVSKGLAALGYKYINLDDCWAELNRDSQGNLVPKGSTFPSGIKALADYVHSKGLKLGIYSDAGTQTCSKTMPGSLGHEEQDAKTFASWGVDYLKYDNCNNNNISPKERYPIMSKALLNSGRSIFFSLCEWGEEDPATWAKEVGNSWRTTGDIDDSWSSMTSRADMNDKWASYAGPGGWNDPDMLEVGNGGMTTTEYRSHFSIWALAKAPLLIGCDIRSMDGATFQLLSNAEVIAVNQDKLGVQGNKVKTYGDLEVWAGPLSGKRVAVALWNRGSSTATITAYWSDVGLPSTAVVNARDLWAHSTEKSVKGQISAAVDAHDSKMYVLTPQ

Take `OC[C@H]1CNC[C@@H](O)[C@@H]1O`: the result in data set [1] was Active.

One may read the IC50 as the midpoint of a concentration-inhibition curve. For the compound `CCCCCCCCCN1C[C@H](O)[C@@H](O)[C@H](O)[C@H]1CO`, the IC50 in data set [2] is 0.085 µM; in [3] it was over 30 µM; in data set [4], over 30 µM; in [5] it was over 30 µM; in data set [6], over 30 µM; in data set [7] it was over 30 µM.

In the case of `CCCCOC1OCC(CNC(=N)N2C[C@@H](O)[C@H](O)[C@@H](O)C2)O1` (stereo partly drawn), the IC50 in data set [8] is over 30 µM; in [2], over 30 µM; in data set [9], 2.56 µM; in data set [3], 19.2 µM; in [4] it was over 30 µM; in data set [5], over 30 µM. Further, the IC50 in data set [6] and in data set [7] was over 30 µM each time. Also, in [10], the degraded at 144 h is under 3%. The outcome in data set [1] was Active.

As for `CCCCCCCCOC1OCC(CNC(=N)N2C[C@@H](O)[C@H](O)[C@@H](O)C2)O1` (stereo partly drawn), the IC50 in data set [8] was over 30 µM; in data set [2] it was over 30 µM; in data set [9], 0.025 µM; in data set [3], 14.6 µM; in data set [4], over 30 µM; in data set [5], over 30 µM. Also, the IC50 in data set [6] and in [7] was over 30 µM in each case. In addition, the degraded at 144 h in data set [10] is under 3%. In addition, the result in [11] was inactive. Besides, the outcome in data set [1] was Active.
